ChEMBL document CHEMBL1806372, “Cytotoxic ring A-modified steroid analogues derived from Grundmann's ketone” (Eur J Med Chem, 2011)
The source made the active and inactive calls. No cut-off for these calls is given here.

How the values were obtained:
Assay type in all cases: functional
TK-10 = assay: Growth inhibition of human TK10 cells after 48 hrs by sulforhodamine B assay; conditions: TK-10, 48 h
In short: (§1)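 NCI 60-cell panel five-dose assay. GI50, TGI and LC50 are derived from log concentration versus % growth inhibition curves. Cell lines insensitive at the top concentration are given a ">" prefix.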

M14 = assay: Cytotoxicity against human M14 cells after 48 hrs by sulforhodamine B assay; conditions: M14, 48 h, read-out: LC50 (the source's name)
In short: (§2)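 NCI 60 human tumour cell line panel run to the NCI protocol. GI50, TGI and LC50 come from log concentration vs % growth inhibition curves for each cell line. Lines insensitive at the top concentration are reported with ">".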

786-0 = assay: Growth inhibition of human 786-0 cells after 48 hrs by sulforhodamine B assay; conditions: 786-0, 48 h
In short: (§3)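 From log concentration versus % growth curves, GI50 (50% decrease in net growth), TGI (total growth inhibition) and LC50 (net 50% loss of initial cells) are derived for each line.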

T47D [1] = assay: Growth inhibition of human T47D cells after 48 hrs by sulforhodamine B assay; in short: as §1
MDA-MB-231 = assay: Growth inhibition of human MDA-MB-231 cells assessed as cell growth at 10^-5 M after 48 hrs by sulforhodamine B assay; conditions: MDA-MB-231, 48 h, read-out: Activity
In short: (§4)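 NCI-60 single high-dose screen run under the NCI protocol. Cells were incubated with compound at 10^-5 M for 48 h. The end point was determined by sulforhodamine B protein staining. Results are reported as percent growth of treated cells relative to untreated control cells.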

SK-MEL-2 = assay: Growth inhibition of human SK-MEL-2 cells after 48 hrs by sulforhodamine B assay; conditions: SK-MEL-2, 48 h
In short: (§5)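 GI50, TGI and LC50 were derived from log concentration versus % growth inhibition curves for each cell line. GI50 is the concentration giving a 50% decrease in net cell growth. Insensitive lines are reported as greater than the highest concentration.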

A549 [2] = assay: Growth inhibition of human A549 cells after 48 hrs by sulforhodamine B assay; conditions: A549, 48 h; in short: as §3
SNB-19 [3] = assay: Growth inhibition of human SNB19 cells assessed as cell growth at 10^-5 M after 48 hrs by sulforhodamine B assay; conditions: SNB-19, 48 h, read-out: Activity
In short: (§6)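 NCI 60-cell panel single-dose screen under the NCI protocol. Cells are exposed to compound at one concentration (10^-5 M) for 48 h. The end point is protein staining with sulforhodamine B. Each line is reported as percent growth of treated cells relative to untreated control cells.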

SR = assay: Cytotoxicity against human SR cells after 48 hrs by sulforhodamine B assay; conditions: read-out: LC50 (the source's name)
Streptococcus entericus = assay: Antibacterial activity against Streptococcus entericus assessed as zone of inhibition at 5 uL and 32 degC after 36 hrs by disk diffusion method
In short: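 Disc diffusion on AC agar, each strain spread evenly over the medium; test compounds given as 1% (w/v) DMSO solutions. Plates covered and incubated 36 h at 32 °C, then the diameter of the zone of inhibited growth measured in mm. Tetracycline served as antibacterial reference.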

SN12C [4] = assay: Growth inhibition of human SN12C cells after 48 hrs by sulforhodamine B assay; in short: as §1
MDA-MB-435 = assay: Growth inhibition of human MDA-MB-435 cells assessed as cell growth at 10^-5 M after 48 hrs by sulforhodamine B assay; conditions: MDA-MB-435, 48 h, read-out: Activity; in short: as §4
A549 [5] = assay: Cytotoxicity against human A549 cells after 48 hrs by sulforhodamine B assay; conditions: A549, 48 h, read-out: LC50 (the source's name); in short: as §2
ACHN = assay: Growth inhibition of human ACHN cells after 48 hrs by sulforhodamine B assay; in short: as §3
OVCAR-8 [6] = assay: Growth inhibition of human OVCAR8 cells after 48 hrs by sulforhodamine B assay; conditions: OVCAR-8, 48 h; in short: as §5
SNB-19 [7] = assay: Cytotoxicity against human SNB19 cells after 48 hrs by sulforhodamine B assay; conditions: SNB-19, 48 h, read-out: LC50 (the source's name); in short: as §2
SF-295 = assay: Growth inhibition of human SF295 cells after 48 hrs by sulforhodamine B assay; conditions: SF-295, 48 h; in short: as §5
DU-145 = assay: Growth inhibition of human DU145 cells after 48 hrs by sulforhodamine B assay; conditions: DU-145, 48 h; in short: as §3
COLO 205 = assay: Cytotoxicity against human COLO205 cells after 48 hrs by sulforhodamine B assay; conditions: COLO 205, 48 h, read-out: LC50 (the source's name); in short: as §2
OVCAR-8 [8] = assay: Growth inhibition of human OVCAR8 cells assessed as cell growth at 10^-5 M after 48 hrs by sulforhodamine B assay; conditions: OVCAR-8, 48 h, read-out: Activity; in short: as §4
SF-268 = assay: Cytotoxicity against human SF268 cells after 48 hrs by sulforhodamine B assay; conditions: SF-268, 48 h, read-out: LC50 (the source's name); in short: as §2
CAKI-1 = assay: Growth inhibition of human Caki1 cells after 48 hrs by sulforhodamine B assay; conditions: CAKI-1, 48 h; in short: as §3
NCI/ADR-RES = assay: Cytotoxicity against human NCI/ADR-RES cells after 48 hrs by sulforhodamine B assay; conditions: read-out: LC50 (the source's name); in short: as §2
RPMI-8226 = assay: Cytotoxicity against human RPMI8226 cells after 48 hrs by sulforhodamine B assay; conditions: RPMI-8226, 48 h, read-out: LC50 (the source's name); in short: as §2
OVCAR-4 = assay: Growth inhibition of human OVCAR4 cells after 48 hrs by sulforhodamine B assay; conditions: OVCAR-4, 48 h; in short: as §5
KM12 = assay: Growth inhibition of human KM12 cells assessed as cell growth at 10^-5 M after 48 hrs by sulforhodamine B assay; conditions: KM12, 48 h, read-out: Activity
In short: (§7)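 NCI 60-cell panel single high-dose screen: compound applied at 10^-5 M for 48 h, endpoint by sulforhodamine B protein-binding dye. Values reported as growth percent of treated cells relative to untreated control cells.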

SF-539 = assay: Growth inhibition of human SF539 cells after 48 hrs by sulforhodamine B assay; conditions: SF-539, 48 h; in short: as §5
HCT-116 = assay: Growth inhibition of human HCT116 cells assessed as cell growth at 10^-5 M after 48 hrs by sulforhodamine B assay; conditions: HCT-116, 48 h, read-out: Activity; in short: as §7
T47D [9] = assay: Growth inhibition of human T47D cells assessed as cell growth at 10^-5 M after 48 hrs by sulforhodamine B assay; conditions: read-out: Activity; in short: as §6
SN12C [10] = assay: Cytotoxicity against human SN12C cells after 48 hrs by sulforhodamine B assay; conditions: read-out: LC50 (the source's name); in short: as §2
HCC 2998 = assay: Cytotoxicity against human HCC2998 cells after 48 hrs by sulforhodamine B assay; conditions: HCC 2998, 48 h, read-out: LC50 (the source's name); in short: as §2

In the case of `CC(C)CCC[C@@H](C)[C@H]1CC[C@H]2C3=CC[C@@H]4C(=O)C=CC(=O)[C@@H]4[C@@H]3CC[C@]12C`, the GI50 (TK-10) is reported as 2.65 µM, the TGI (TK-10) is reported as > 100 µM and the CC50 (M14) is reported as > 100 µM. The GI50 (786-0) was 0.311 µM, the TGI (786-0) was 1.5 µM and the GI50 (T47D [1]) was 0.337 µM. For the same compound, the TGI (T47D [1]) was > 100 µM, the growth at 10 µM (MDA-MB-231) was 28.6% and the GI50 (SK-MEL-2) was 3.37 µM. The TGI (SK-MEL-2) was > 100 µM, the GI50 (A549 [2]) was 0.058 µM and the TGI (A549 [2]) was 0.78 µM. The growth at 10 µM (SNB-19 [3]) was 7.34%, the CC50 (SR) was > 100 µM and the “diameter of the inhibition zone (DIZ)” value (Streptococcus entericus) was “inactive”. The GI50 (SN12C [4]) was 0.269 µM, the TGI (SN12C [4]) was > 100 µM and the growth at 10 µM (MDA-MB-435) was -16.4%. For the same compound, the CC50 (A549 [5]) was > 100 µM, the GI50 (ACHN) was 0.162 µM and the TGI (ACHN) was 1.35 µM. The GI50 (OVCAR-8 [6]) was 0.058 µM, the TGI (OVCAR-8 [6]) was 1.18 µM and the CC50 (SNB-19 [7]) was > 100 µM. The GI50 (SF-295) was 0.141 µM, the TGI (SF-295) was 0.539 µM and the GI50 (DU-145) was 0.632 µM. For the same compound, the TGI (DU-145) was > 100 µM, the CC50 (COLO 205) was > 0.536 µM and the growth at 10 µM (OVCAR-8 [8]) was 0.17%. For the same compound, the CC50 (SF-268) was > 100 µM, the GI50 (CAKI-1) was 0.279 µM and the TGI (CAKI-1) was 0.633 µM. The CC50 (NCI/ADR-RES) was > 100 µM, the CC50 (RPMI-8226) was > 100 µM and the GI50 (OVCAR-4) was 0.159 µM. The TGI (OVCAR-4) was 0.498 µM, the growth at 10 µM (KM12) was -10.1% and the GI50 (SF-539) was 0.478 µM. The growth at 10 µM (HCT-116) was 3.29%, the growth at 10 µM (T47D [9]) was -18.9% and the CC50 (SN12C [10]) was > 100 µM. For the same compound, the CC50 (HCC 2998) was > 100 µM.
Compound `CC(C)CCC[C@@H](C)[C@H]1CC[C@H]2C3=CCn4c(=O)ccc(=O)n4[C@@H]3CC[C@]12C` has a GI50 (TK-10) of 0.356 µM, a TGI (TK-10) of 1.26 µM and a CC50 (M14) of 3.32 µM. For the same compound, the GI50 (786-0) was 0.713 µM, the TGI (786-0) was 1.95 µM and the GI50 (T47D [1]) was 0.255 µM. The TGI (T47D [1]) was 1.62 µM, the growth at 10 µM (MDA-MB-231) was -89.2% and the GI50 (SK-MEL-2) was 0.286 µM. For the same compound, the TGI (SK-MEL-2) was 0.774 µM, the GI50 (A549 [2]) was 0.325 µM and the TGI (A549 [2]) was 1.24 µM. For the same compound, the growth at 10 µM (SNB-19 [3]) was -100%, the CC50 (SR) was > 100 µM and the “diameter of the inhibition zone (DIZ)” value (Streptococcus entericus) was 7 mm. For the same compound, the GI50 (SN12C [4]) was 0.388 µM, the TGI (SN12C [4]) was 1.69 µM and the growth at 10 µM (MDA-MB-435) was -57.4%. It also gave a CC50 (A549 [5]) of 4.04 µM, a GI50 (ACHN) of 1.04 µM and a TGI (ACHN) of 2.32 µM. It also gave a GI50 (OVCAR-8 [6]) of 0.317 µM, a TGI (OVCAR-8 [6]) of 1.58 µM and a CC50 (SNB-19 [7]) of 6.01 µM. The GI50 (SF-295) was 0.11 µM, the TGI (SF-295) was 0.627 µM and the GI50 (DU-145) was 1.04 µM. The TGI (DU-145) was 2.26 µM, the CC50 (COLO 205) was 2.36 µM and the growth at 10 µM (OVCAR-8 [8]) was -39.7%. The CC50 (SF-268) was 5.7 µM, the GI50 (CAKI-1) was 0.179 µM and the TGI (CAKI-1) was 0.577 µM. The CC50 (NCI/ADR-RES) was 2.28 µM, the CC50 (RPMI-8226) was > 100 µM and the GI50 (OVCAR-4) was 0.686 µM. The TGI (OVCAR-4) was 2.11 µM, the growth at 10 µM (KM12) was -65.5% and the GI50 (SF-539) was 1.47 µM. For the same compound, the TGI (SF-539) was 2.89 µM, the growth at 10 µM (HCT-116) was -44.6% and the growth at 10 µM (T47D [9]) was -75.2%. It also gave a CC50 (SN12C [10]) of 5.28 µM and a CC50 (HCC 2998) of 4.99 µM.
With `CC(C)CCC[C@@H](C)[C@H]1CC[C@H]2[C@@H]3CCN4C(=O)CCC(=O)N4[C@@H]3CC[C@]12C` the growth at 10 µM (MDA-MB-231) was 98.2%, the growth at 10 µM (SNB-19 [3]) was 162% and the “diameter of the inhibition zone (DIZ)” value (Streptococcus entericus) was 10 mm. It also gave a growth at 10 µM (MDA-MB-435) of 97.7%, a growth at 10 µM (OVCAR-8 [8]) of 93.5% and a growth at 10 µM (KM12) of 105%. The growth at 10 µM (HCT-116) was 95% and the growth at 10 µM (T47D [9]) was 64.4%.
